# Assays:
# Cavia porcellus [1] = assay: Compound dose producing maximum increase in dP/dt, in anesthetized guinea pig during slow intravenous infusion of 1000 uM solution.; format: functional
# Summary of the method: (§1)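 Anesthetized guinea pigs with jugular vein cannula and tracheal intubation (spontaneous respiration); +dP/dt recorded. Compound dissolved in DMSO, diluted with physiological solution to 1% DMSO final, infused IV at 0.16 mL/min until death or up to 90 min. Starting infusate concentration was based on the atrial EC50. Doses for maximal inotropic effect and for death determined; ED80 taken from dose–response curves. Means ± SEM where possible.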
# Cavia porcellus [2] = assay: Compound dose producing maximum inotropic effect in anesthetized guinea pig during slow intravenous infusion of 1000 uM solution.; format: functional; summary of the method: as §1
# [3] = molecular target: Sodium/potassium-transporting ATPase; assay: In vitro inhibitory concentration against dog kidney Na+/K+ ATPase; format: protein-complex assay, Canis lupus familiaris
# Summary of the method: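 Na+,K+-ATPase isolated and purified from dog kidney. Inhibition measured as percent hydrolysis of 32P-ATP with versus without compound. […] Single-concentration entries report percent inhibition at the stated concentration. Compounds tested within 1–4 h of dissolution.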
# [4] = Percent increase in force of contraction in vitro determined using electrically driven guinea pig left atrium.; format: functional; details: Cavia porcellus, Cardiac atrium
# Summary of the method: (§2)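 Isolated guinea pig atria in solution bubbled with 95% O2/5% CO2, field-stimulated by platinum electrodes at 1 Hz (1 ms square pulses, twice threshold voltage). After 60 min equilibration, cumulative concentrations added, each held until maximal response or arrhythmia.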
# Cavia porcellus [5] = assay: Compound dose producing 80% of increase in dP/dt in anesthetized guinea pig during slow intravenous infusion of 1000 uM solution.; format: functional; summary of the method: as §1
# Cavia porcellus [6] = species on record: Cavia porcellus; assay: Concentration producing 50% of the maximal increase in the force of contraction in isolated guinea pig left atrium; format: functional; details: Cardiac atrium; summary of the method: as §2
# Cavia porcellus [7] = assay: Compound dose causing lethality in anesthetized guinea pig during slow intravenous infusion of 1000 uM solution.; format: toxicity, organism-based; details: in vivo; summary of the method: as §1
# Cavia porcellus [8] = assay: Compound dose producing maximum increase in dP/dt, in anesthetized guinea pig during slow intravenous infusion of 375 uM solution.; format: functional; summary of the method: as §1
# Cavia porcellus [9] = assay: Compound dose producing maximum inotropic effect in anesthetized guinea pig during slow intravenous infusion of 375 uM solution.; format: functional; summary of the method: as §1
# Cavia porcellus [10] = assay: Compound dose causing lethality in anesthetized guinea pig during slow intravenous infusion of 375 uM solution.; format: toxicity, organism-based; details: in vivo; summary of the method: as §1
# Cavia porcellus [11] = assay: Compound dose producing 80% of increase in dP/dt in anesthetized guinea pig during slow intravenous infusion of 375 uM solution.; format: functional; summary of the method: as §1
# Cavia porcellus [12] = assay: Compound dose producing 80% of increase in dP/dt in anesthetized guinea pig during slow intravenous infusion of 11.0 uM solution.; format: functional; summary of the method: as §1
# Cavia porcellus [13] = assay: Compound dose causing lethality in anesthetized guinea pig during slow intravenous infusion of 11.0 uM solution.; format: toxicity, organism-based; details: in vivo; summary of the method: as §1
# Cavia porcellus [14] = assay: Compound dose producing maximum inotropic effect in anesthetized guinea pig during slow intravenous infusion of 11.0 uM solution.; format: functional; summary of the method: as §1
# Cavia porcellus [15] = assay: Compound dose producing maximum increase in dP/dt, in anesthetized guinea pig during slow intravenous infusion of 11.0 uM solution.; format: functional; summary of the method: as §1
# [16] = In vitro maximum inotropic effect on contractile force of an electrically driven guinea pig left atrium.; format: functional, Cavia porcellus, Cardiac atrium; summary of the method: as §2
# Cavia porcellus [17] = assay: Compound dose producing maximum increase in dP/dt, in anesthetized guinea pig during slow intravenous infusion of 51.2 uM solution.; format: functional
# Summary of the method: (§3)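 Anesthetized guinea pig; jugular vein cannula, trachea intubated, spontaneous respiration. After stabilization, compound in physiological solution with 1% DMSO (final) infused at 0.16 mL/min until death or up to 90 min. Infused concentration chosen from the paced guinea pig atria EC50. Read-out is +dP/dt. Doses for the maximal inotropic increase and for death were determined; ED80 (80% increase over basal) came from dose-response curves. Means ± SEM.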
# Cavia porcellus [18] = assay: Compound dose causing lethality in anesthetized guinea pig during slow intravenous infusion of 51.2 uM solution.; format: toxicity, organism-based; details: in vivo; summary of the method: as §1
# Cavia porcellus [19] = assay: Compound dose producing maximum inotropic effect in anesthetized guinea pig during slow intravenous infusion of 51.2 uM solution.; format: functional; summary of the method: as §3
# Cavia porcellus [20] = assay: Compound dose producing 80% of increase in dP/dt in anesthetized guinea pig during slow intravenous infusion of 51.2 uM solution.; format: functional; summary of the method: as §3
# Cavia porcellus [21] = assay: Compound dose producing maximum increase in dP/dt, in anesthetized guinea pig during slow intravenous infusion of 220 uM solution.; format: functional; summary of the method: as §1
# Cavia porcellus [22] = assay: Compound dose causing lethality in anesthetized guinea pig during slow intravenous infusion of 220 uM solution.; format: toxicity, organism-based; details: in vivo; summary of the method: as §1
# Cavia porcellus [23] = assay: Compound dose producing 80% of increase in dP/dt in anesthetized guinea pig during slow intravenous infusion of 220 uM solution.; format: functional; summary of the method: as §1
# Cavia porcellus [24] = assay: Compound dose producing maximum inotropic effect in anesthetized guinea pig during slow intravenous infusion of 220 uM solution.; format: functional; summary of the method: as §1
# Cavia porcellus [25] = assay: Compound dose causing lethality in anesthetized guinea pig during slow intravenous infusion of 12.8 uM solution.; format: toxicity, organism-based; details: in vivo; summary of the method: as §1
# Cavia porcellus [26] = assay: Compound dose producing maximum increase in dP/dt, in anesthetized guinea pig during slow intravenous infusion of 12.8 uM solution.; format: functional; summary of the method: as §1
# Cavia porcellus [27] = assay: Compound dose producing maximum inotropic effect in anesthetized guinea pig during slow intravenous infusion of 12.8 uM solution.; format: functional; summary of the method: as §1
# Cavia porcellus [28] = assay: Compound dose producing 80% of increase in dP/dt in anesthetized guinea pig during slow intravenous infusion of 12.8 uM solution.; format: functional; summary of the method: as §1
# Cavia porcellus [29] = assay: Compound dose producing maximum inotropic effect in anesthetized guinea pig during slow intravenous infusion of 41.4 uM solution.; format: functional; summary of the method: as §1
# Cavia porcellus [30] = assay: Compound dose producing 80% of increase in dP/dt in anesthetized guinea pig during slow intravenous infusion of 41.4 uM solution.; format: functional; summary of the method: as §1
# Cavia porcellus [31] = assay: Compound dose producing maximum increase in dP/dt, in anesthetized guinea pig during slow intravenous infusion of 41.4 uM solution.; format: functional; summary of the method: as §1
# Cavia porcellus [32] = assay: Compound dose causing lethality in anesthetized guinea pig during slow intravenous infusion of 41.4 uM solution.; format: toxicity, organism-based; details: in vivo; summary of the method: as §1
smiles,measurement,setting,value
C[C@]12CC[C@H](O)C[C@H]1CC[C@@H]1[C@@H]2CC[C@]2(C)[C@@H](/C=N/OCCCCN)CC[C@]12O.O=C(O)C(=O)O,Emax,Cavia porcellus [1],148%
same,Emax,Cavia porcellus [2],5.03 µM/kg
same,IC50,[3],500 nM
same,Emax,[4],92%
same,ED80,Cavia porcellus [5],1.41 µM/kg
same,EC50,Cavia porcellus [6],2900 nM
same,LD,Cavia porcellus [7],14.8 µM/kg
CC(/C=N/OCCCN)=C\[C@H]1CC[C@]2(O)[C@@H]3CC[C@@H]4C[C@@H](O)CC[C@]4(C)[C@H]3CC[C@]12C.O=C(O)C(=O)O,Emax,Cavia porcellus [8],99%
same,Emax,Cavia porcellus [9],0.884 µM/kg
same,IC50,[3],200 nM
same,Emax,[4],90%
same,LD,Cavia porcellus [10],1.67 µM/kg
same,EC50,Cavia porcellus [6],170 nM
same,ED80,Cavia porcellus [11],0.447 µM/kg
CN(C)CCO/N=C/C=C/[C@H]1CC[C@]2(O)[C@@H]3CC[C@@H]4C[C@@H](O)CC[C@]4(C)[C@H]3CC[C@]12C.O=C(O)C(=O)O,IC50,[3],30 nM
same,Emax,[4],191%
same,ED80,Cavia porcellus [12],0.185 µM/kg
same,EC50,Cavia porcellus [6],57 nM
same,LD,Cavia porcellus [13],0.385 µM/kg
same,Emax,Cavia porcellus [14],0.275 µM/kg
same,Emax,Cavia porcellus [15],110%
same,Concentration giving maximal inotropic effect,[16],0.3 µM
C[C@H]1O[C@@H](O[C@H]2[C@@H](O)C[C@H](O[C@H]3[C@@H](O)C[C@H](O[C@H]4CC[C@@]5(C)[C@H](CC[C@@H]6[C@@H]5C[C@@H](O)[C@]5(C)[C@@H](C7=CC(=O)OC7)CC[C@]65O)C4)O[C@@H]3C)O[C@@H]2C)C[C@H](O)[C@@H]1O [DIGOXIN],Emax,Cavia porcellus [17],167%
same,Emax,[4],184%
same,LD,Cavia porcellus [18],1.25 µM/kg
same,dose to obtain Emax,Cavia porcellus [19],0.576 µM/kg
same,EC50,Cavia porcellus [6],380 nM
same,ED80,Cavia porcellus [20],0.205 µM/kg
same,Concentration giving maximal inotropic effect,[16],1 µM
CN(C)CCO/N=C\CC[C@H]1CC[C@]2(O)[C@@H]3CC[C@@H]4C[C@@H](O)CC[C@]4(C)[C@H]3CC[C@]12C.O=C(O)C(=O)O,Emax,Cavia porcellus [21],132%
same,LD,Cavia porcellus [22],7.83 µM/kg
same,IC50,[3],100 nM
same,Emax,[4],150%
same,ED80,Cavia porcellus [23],0.814 µM/kg
same,Emax,Cavia porcellus [24],3.65 µM/kg
same,EC50,Cavia porcellus [6],650 nM
CC(/C=N/OCCN)=C\[C@H]1CC[C@]2(O)[C@@H]3CC[C@@H]4C[C@@H](O)CC[C@]4(C)[C@H]3CC[C@]12C.O=C(O)/C=C/C(=O)O,LD,Cavia porcellus [25],0.292 µM/kg
same,IC50,[3],30 nM
same,Emax,[4],115%
same,Emax,Cavia porcellus [26],152%
same,Emax,Cavia porcellus [27],0.201 µM/kg
same,ED80,Cavia porcellus [28],0.128 µM/kg
same,EC50,Cavia porcellus [6],70 nM
C[C@]12CC[C@H](O)C[C@H]1CC[C@@H]1[C@@H]2CC[C@]2(C)[C@@H](/C=N/OCCCN)CC[C@]12O.O=C(O)C(=O)O,Emax,Cavia porcellus [29],0.435 µM/kg
same,IC50,[3],20 nM
same,Emax,[4],126%
same,ED80,Cavia porcellus [30],0.24 µM/kg
same,Emax,Cavia porcellus [31],163%
same,EC50,Cavia porcellus [6],180 nM
same,LD,Cavia porcellus [32],0.663 µM/kg

# — ChEMBL document CHEMBL1133742, “17beta-O-Aminoalkyloximes of 5beta-androstane-3beta,14beta-diol with digitalis-like activity: synthesis, cardiotonic activity, structure-activity relationships, and molecular modeling of the Na(+),K(+)-ATPase receptor” (J Med Chem, 2000)
